Data from ChEMBL document CHEMBL1140547, “Potent oxindole based human beta3 adrenergic receptor agonists” (Bioorg Med Chem Lett, 2007).

Key:
[1] = molecular target: T1, Beta-3 adrenergic receptor (Homo sapiens, UniProt P13945); experiment: Agonist activity at human beta-3 adrenergic receptor expressed in CHO cells assessed as cAMP level relative to isoproterenol; type: functional, cell-based
Method in brief: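 CHO cells expressing human β3 adrenergic receptor; agonism read out as cAMP level. Intrinsic activity taken as the compound's maximal response expressed as percentage of the maximal response to isoproterenol at […]; n = 3.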
Target sequence in this assay (P13945 whole entry, looked up): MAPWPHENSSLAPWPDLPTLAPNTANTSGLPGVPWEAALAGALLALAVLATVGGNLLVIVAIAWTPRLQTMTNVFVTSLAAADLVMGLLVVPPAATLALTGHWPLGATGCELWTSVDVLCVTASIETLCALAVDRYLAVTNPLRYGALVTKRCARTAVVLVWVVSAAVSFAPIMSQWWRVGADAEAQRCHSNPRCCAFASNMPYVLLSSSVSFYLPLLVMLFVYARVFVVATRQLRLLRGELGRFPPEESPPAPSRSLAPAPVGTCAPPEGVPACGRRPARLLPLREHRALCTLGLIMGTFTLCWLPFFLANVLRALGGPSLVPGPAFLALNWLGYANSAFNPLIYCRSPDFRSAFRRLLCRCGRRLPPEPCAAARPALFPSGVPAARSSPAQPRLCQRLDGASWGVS

[2] = molecular target: T1, Beta-3 adrenergic receptor; experiment: Agonist activity at human beta-3 adrenergic receptor expressed in CHO cells assessed as cAMP level; type: functional, cell-based
Method in brief: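 cAMP accumulation measured in CHO cells expressing the human β receptor. Intrinsic activity is the compound's maximal response as a percentage of the maximal isoproterenol response.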
Target sequence in this assay (P13945 whole entry): as the sequence (P13945 whole entry, looked up) above

[3] = molecular target: Beta-2 adrenergic receptor (Homo sapiens, UniProt P07550); experiment: Agonist activity at human beta-2 adrenergic receptor expressed in CHO cells assessed as cAMP level; type: functional, cell-based
Sequence of Beta-2 adrenergic receptor (P07550 whole entry): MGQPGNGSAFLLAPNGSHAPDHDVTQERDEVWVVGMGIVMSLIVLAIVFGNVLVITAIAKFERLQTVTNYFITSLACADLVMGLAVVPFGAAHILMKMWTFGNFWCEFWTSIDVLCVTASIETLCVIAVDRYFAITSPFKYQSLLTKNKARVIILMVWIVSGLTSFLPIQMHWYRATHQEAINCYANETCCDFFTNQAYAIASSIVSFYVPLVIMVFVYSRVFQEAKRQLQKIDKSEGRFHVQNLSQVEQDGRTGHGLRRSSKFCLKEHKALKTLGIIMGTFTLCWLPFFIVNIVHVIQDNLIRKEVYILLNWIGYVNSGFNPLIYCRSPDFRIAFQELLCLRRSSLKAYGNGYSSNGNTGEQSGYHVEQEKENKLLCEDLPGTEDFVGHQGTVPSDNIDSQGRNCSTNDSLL

[4] = molecular target: Beta-1 adrenergic receptor (Homo sapiens, UniProt P08588); experiment: Agonist activity at human beta-1 adrenergic receptor expressed in CHO cells assessed as cAMP level; type: functional, cell-based
Sequence of Beta-1 adrenergic receptor (P08588 whole entry): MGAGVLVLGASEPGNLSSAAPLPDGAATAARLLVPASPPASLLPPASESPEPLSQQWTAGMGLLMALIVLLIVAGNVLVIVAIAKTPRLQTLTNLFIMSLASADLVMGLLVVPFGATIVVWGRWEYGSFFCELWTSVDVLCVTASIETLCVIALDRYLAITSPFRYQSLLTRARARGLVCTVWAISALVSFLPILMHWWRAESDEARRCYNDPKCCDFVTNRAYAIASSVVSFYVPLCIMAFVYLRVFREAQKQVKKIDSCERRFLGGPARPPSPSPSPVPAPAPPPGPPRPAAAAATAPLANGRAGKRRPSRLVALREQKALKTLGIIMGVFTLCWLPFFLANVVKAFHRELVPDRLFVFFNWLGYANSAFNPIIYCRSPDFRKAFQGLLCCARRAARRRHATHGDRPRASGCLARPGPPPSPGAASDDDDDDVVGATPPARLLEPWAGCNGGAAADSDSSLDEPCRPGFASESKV

[5] = system: Cardiac atrium; experiment: Effect on rat atrial tachycardia assessed as increase in heart rate; type: functional
Method in brief: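 Isolated rat atria were used to score tachycardia. The value is the maximal response, or the response at a single fixed high agonist level when no maximum was reached.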

[6] = system: Rattus norvegicus; experiment: Reduction in respiratory quotient in diet induced obese Long Evans rat at 10 mg/kg, po after 20 hrs relative to control; type: functional; parameters: scale not given: the % may be the effect or the level left
Method in brief: (§1)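 Diet-induced obese Long Evans rats received one oral dose (1 or 10 mg/kg) or vehicle. Indirect calorimetry tracked respiratory quotient over 24 h. RQ reduction and energy expenditure increase were expressed as % versus vehicle over 20 h. Food consumption was recorded in g. Statistical significance was assessed against vehicle.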

[7] = system: Rattus norvegicus; experiment: Increase in energy expenditure in diet induced obese Long Evans rat at 10 mg/kg, po after 20 hrs relative to control; type: functional; method in brief: as §1
[8] = system: Rattus norvegicus; experiment: Effect on food consumption in diet induced obese Long Evans rat at 10 mg/kg, po; type: functional; method in brief: as §1
[9] = system: Rattus norvegicus; experiment: Reduction in respiratory quotient in diet induced obese Long Evans rat at 1 mg/kg, po after 20 hrs relative to control; type: functional; parameters: scale not given: the % may be the effect or the level left; method in brief: as §1
[10] = system: Rattus norvegicus; experiment: Increase in energy expenditure in diet induced obese Long Evans rat at 1 mg/kg, po after 20 hrs relative to control; type: functional; method in brief: as §1
[11] = system: Rattus norvegicus; experiment: Effect on food consumption in diet induced obese Long Evans rat at 1 mg/kg, po; type: functional; method in brief: as §1
[12] = Oral bioavailability in rat […]; type: ADME, organism-based; conditions: in vivo
[13] = molecular target: Beta-3 adrenergic receptor (Rattus norvegicus, UniProt P26255); experiment: Agonist activity at rat beta-3 adrenergic receptor; type: functional
Sequence of Beta-3 adrenergic receptor (Rattus norvegicus, UniProt P26255) (P26255 whole entry): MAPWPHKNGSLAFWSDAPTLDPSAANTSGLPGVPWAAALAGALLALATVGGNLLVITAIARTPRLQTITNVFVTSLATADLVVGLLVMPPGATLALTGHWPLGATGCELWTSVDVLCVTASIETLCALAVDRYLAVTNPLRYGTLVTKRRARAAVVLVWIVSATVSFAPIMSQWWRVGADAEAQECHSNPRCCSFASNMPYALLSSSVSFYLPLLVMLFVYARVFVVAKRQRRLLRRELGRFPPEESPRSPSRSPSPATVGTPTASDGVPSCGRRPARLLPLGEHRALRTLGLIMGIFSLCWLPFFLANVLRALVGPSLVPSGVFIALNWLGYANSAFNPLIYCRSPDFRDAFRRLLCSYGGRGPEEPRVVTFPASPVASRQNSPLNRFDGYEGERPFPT

[14] = Oral bioavailability in F344 rat; conditions: in vivo

Row | Structure (SMILES) | Emax [1] | EC50 [2] | EC50 [3] | EC50 [4] | Activity [5] | Activity [6] | Activity [7] | Activity [8] | Activity [9] | Activity [10] | Activity [11] | bioavailability [12] | EC50 [13] | bioavailability [14]
1 | CC(C)(Cc1ccc(Oc2ccc(C(N)=O)cn2)cc1)NC[C@H](O)COc1cccc2c1C(C)(C)C(=O)N2 | 67.9% | 5.2 nM | > 10000 nM | > 10000 nM | 9.7% | 45% | 14% | 11.8 g | 31% | 8% | 13.7 g | 10% | 6.5 nM | 10%
2 | CC(C)(Cc1ccc(Oc2ccc(C(N)=O)cn2)cc1)NC[C@H](O)COc1cccc2c1C1(CCCCC1)C(=O)N2 | 41% | 8.3 nM | > 10000 nM | > 10000 nM | 16% |  |  |  |  |  |  |  |  | 
3 | CC(C)(Cc1ccc(Oc2ccc(C(N)=O)cn2)cc1)NC[C@H](O)COc1cccc2c1CC(=O)N2 | 50.5% | 24.4 nM | > 10000 nM | > 10000 nM | 19.5% |  |  |  |  |  |  |  |  | 
4 | CC1C(=O)Nc2cccc(OC[C@@H](O)CNC(C)(C)Cc3ccc(Oc4ccc(C(N)=O)cn4)cc3)c21 (stereo not given in full) | 72.6% | 12 nM | > 10000 nM | > 10000 nM | 10.4% |  |  |  |  |  |  |  |  | 
5 | CC(C)(Cc1ccc(Oc2ccc(C(N)=O)cn2)cc1)NC[C@H](O)COc1cccc2c1C1(CCC1)C(=O)N2 | 71.2% | 17.6 nM | > 10000 nM | > 10000 nM | 14.8% |  |  |  |  |  |  |  |  | 
6 | CC(C)C1C(=O)Nc2cccc(OC[C@@H](O)CNC(C)(C)Cc3ccc(Oc4ccc(C(N)=O)cn4)cc3)c21 (stereo not given in full) | 41.7% | 13.9 nM | > 10000 nM | > 10000 nM |  |  |  |  |  |  |  |  |  | 
7 | CC(C)(Cc1ccc(Oc2ccc(C(N)=O)cn2)cc1)NC[C@H](O)COc1cccc2c1C1(CCCC1)C(=O)N2 | 66.3% | 10.6 nM | > 10000 nM | > 10000 nM | 8.6% |  |  |  |  |  |  |  |  | 
8 | CC(C)(Cc1ccc(Oc2ccc(C(N)=O)cn2)cc1)NC[C@H](O)COc1cccc2c1C(Cc1ccccc1)(Cc1ccccc1)C(=O)N2 | 48.5% | 268 nM | > 10000 nM | > 10000 nM |  |  |  |  |  |  |  |  |  | 
9 | CC(C)(Cc1ccc(Oc2ccc(C(N)=O)cn2)cc1)NC[C@H](O)COc1cccc2c1C(Cc1ccccc1)C(=O)N2 (stereo not given in full) | 15.6% | 12.3 nM | > 10000 nM | > 10000 nM |  |  |  |  |  |  |  |  |  | 
10 | CC(C)CC1C(=O)Nc2cccc(OC[C@@H](O)CNC(C)(C)Cc3ccc(Oc4ccc(C(N)=O)cn4)cc3)c21 (stereo not given in full) | 49.4% | 14 nM | > 10000 nM | > 10000 nM |  |  |  |  |  |  |  |  |  | 
11 | CC(C)(Cc1ccc(Oc2ccc(C(N)=O)cn2)cc1)NC[C@H](O)COc1cccc2c1C1(CC1)C(=O)N2 | 76.8% | 6.6 nM | 35.2 nM | 58.3 nM | 13.2% |  |  |  |  |  |  |  |  | 
12 | CCC1(CC)C(=O)Nc2cccc(OC[C@@H](O)CNC(C)(C)Cc3ccc(Oc4ccc(C(N)=O)cn4)cc3)c21 | 14.2% | 2.7 nM | > 10000 nM | > 10000 nM | 2% |  |  |  |  |  |  |  |  | 
